# From article PMC6468299 (Nucleic Acids Research, 2019)
# Columns and labels:
# DNA polymerase α (Pol-α) = target: T1, DNA polymerase α (Pol-α) (Homo sapiens, UniProt P09884); experiment: DNA polymerase inhibition assay, Pol-α; format: biochemical; conditions: Pol-α; 1 h, 3H-dTTP incorporation
# T1 sequence (P09884 1-1462): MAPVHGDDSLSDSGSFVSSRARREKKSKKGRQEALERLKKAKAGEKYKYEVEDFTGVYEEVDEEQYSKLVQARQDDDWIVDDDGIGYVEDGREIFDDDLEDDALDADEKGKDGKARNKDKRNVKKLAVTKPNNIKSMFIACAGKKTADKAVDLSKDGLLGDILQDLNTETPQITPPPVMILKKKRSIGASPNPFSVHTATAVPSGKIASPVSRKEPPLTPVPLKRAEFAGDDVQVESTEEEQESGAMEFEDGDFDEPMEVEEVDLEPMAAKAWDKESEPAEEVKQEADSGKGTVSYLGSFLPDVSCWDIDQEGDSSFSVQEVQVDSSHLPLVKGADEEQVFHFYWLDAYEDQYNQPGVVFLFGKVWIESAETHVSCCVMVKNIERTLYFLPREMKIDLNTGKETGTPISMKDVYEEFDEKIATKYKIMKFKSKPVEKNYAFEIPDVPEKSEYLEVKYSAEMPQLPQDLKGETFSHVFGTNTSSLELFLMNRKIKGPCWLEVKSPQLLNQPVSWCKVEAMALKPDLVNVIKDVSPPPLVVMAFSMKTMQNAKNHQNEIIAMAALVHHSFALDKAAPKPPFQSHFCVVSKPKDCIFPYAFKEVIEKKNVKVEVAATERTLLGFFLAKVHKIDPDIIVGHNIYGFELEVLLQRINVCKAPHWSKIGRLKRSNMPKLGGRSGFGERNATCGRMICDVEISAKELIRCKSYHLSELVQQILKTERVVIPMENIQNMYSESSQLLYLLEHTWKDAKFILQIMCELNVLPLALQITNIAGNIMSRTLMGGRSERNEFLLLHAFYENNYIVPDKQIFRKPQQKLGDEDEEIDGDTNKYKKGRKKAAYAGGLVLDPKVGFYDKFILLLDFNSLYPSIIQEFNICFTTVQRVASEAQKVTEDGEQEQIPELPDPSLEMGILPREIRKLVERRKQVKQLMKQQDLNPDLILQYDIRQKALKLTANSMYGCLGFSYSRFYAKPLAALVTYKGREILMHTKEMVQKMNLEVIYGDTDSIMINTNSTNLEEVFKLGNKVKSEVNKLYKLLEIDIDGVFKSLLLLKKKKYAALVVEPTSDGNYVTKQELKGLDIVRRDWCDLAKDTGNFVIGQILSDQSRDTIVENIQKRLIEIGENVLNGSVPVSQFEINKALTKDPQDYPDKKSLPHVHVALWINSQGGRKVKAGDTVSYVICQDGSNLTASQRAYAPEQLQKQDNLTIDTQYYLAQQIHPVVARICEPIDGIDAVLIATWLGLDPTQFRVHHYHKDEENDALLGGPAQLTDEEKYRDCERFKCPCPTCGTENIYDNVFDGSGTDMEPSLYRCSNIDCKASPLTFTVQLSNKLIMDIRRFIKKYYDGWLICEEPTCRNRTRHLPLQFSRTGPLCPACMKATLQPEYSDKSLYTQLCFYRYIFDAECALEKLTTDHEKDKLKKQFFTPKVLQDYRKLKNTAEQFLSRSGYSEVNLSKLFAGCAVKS
# DNA polymerase γ (Pol-γ) = target: T2, DNA polymerase γ (Pol-γ) (Homo sapiens, UniProt P54098); experiment: DNA polymerase inhibition assay, Pol-γ; format: biochemical; conditions: 1 h, 3H-dTTP incorporation
# T2 sequence (P54098 1-1239): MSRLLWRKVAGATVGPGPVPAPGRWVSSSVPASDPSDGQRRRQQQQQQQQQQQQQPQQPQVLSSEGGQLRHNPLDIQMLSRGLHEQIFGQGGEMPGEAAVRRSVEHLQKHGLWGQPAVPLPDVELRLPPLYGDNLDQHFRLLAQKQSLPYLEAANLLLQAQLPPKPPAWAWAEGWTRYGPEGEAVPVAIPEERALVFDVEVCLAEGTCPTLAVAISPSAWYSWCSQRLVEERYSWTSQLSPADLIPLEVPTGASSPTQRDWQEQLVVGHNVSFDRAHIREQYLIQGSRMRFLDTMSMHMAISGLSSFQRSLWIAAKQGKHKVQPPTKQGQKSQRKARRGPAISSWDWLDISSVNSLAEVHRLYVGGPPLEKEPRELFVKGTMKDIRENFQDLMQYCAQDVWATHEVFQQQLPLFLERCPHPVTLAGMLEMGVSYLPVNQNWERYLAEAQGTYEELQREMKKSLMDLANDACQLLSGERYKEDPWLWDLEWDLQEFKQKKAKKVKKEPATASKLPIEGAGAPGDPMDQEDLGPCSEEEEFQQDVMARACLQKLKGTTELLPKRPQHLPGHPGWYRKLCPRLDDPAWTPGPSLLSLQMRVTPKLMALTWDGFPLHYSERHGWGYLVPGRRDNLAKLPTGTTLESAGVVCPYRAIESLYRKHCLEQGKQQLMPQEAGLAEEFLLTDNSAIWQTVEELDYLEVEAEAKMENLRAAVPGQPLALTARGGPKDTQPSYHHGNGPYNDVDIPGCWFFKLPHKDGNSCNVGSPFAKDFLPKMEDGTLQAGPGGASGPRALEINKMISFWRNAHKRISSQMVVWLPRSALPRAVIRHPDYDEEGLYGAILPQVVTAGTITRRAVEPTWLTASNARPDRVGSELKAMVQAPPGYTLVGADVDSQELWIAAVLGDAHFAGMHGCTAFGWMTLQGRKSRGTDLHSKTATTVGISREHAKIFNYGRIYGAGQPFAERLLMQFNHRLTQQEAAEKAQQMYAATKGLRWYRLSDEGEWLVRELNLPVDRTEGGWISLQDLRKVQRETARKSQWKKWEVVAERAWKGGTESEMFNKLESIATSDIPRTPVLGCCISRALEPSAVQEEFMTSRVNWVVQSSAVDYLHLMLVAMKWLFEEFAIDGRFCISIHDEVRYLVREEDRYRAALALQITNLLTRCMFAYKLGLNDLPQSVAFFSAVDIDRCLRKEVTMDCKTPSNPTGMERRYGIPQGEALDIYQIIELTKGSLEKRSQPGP
# Method in brief: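 Reactions contained 25 μM each dATP/dCTP/dGTP, 25 nM TTP plus 1 μCi ³H-TTP, 160 nM template/primer, and serially diluted test nucleotide (0–200 μM). Incubation was 1 h at 37°C, stopped with TCA (10% final). DNA was precipitated 40 min at 4°C, washed and scintillation-counted; inhibition was taken from reduced radioactivity.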
# [1] = tested on: human mitochondrial Pol-γ; conditions: absence of endogenous dNTPs; cited from earlier work
structure (smiles),measurement,setting,value
Nc1ncnc2c1ncn2[C@@H]1O[C@H](COP(=O)(O)OP(=O)(O)OP(=O)(O)O)[C@@H](O)[C@H]1F [2′-F-ATP],IC50,DNA polymerase α (Pol-α),> 200 µM
same,IC90,DNA polymerase α (Pol-α),> 200 µM
same,IC50,DNA polymerase γ (Pol-γ),> 200 µM
same,IC90,DNA polymerase γ (Pol-γ),> 200 µM
Nc1ccn([C@@H]2O[C@H](COP(=O)(O)OP(=O)(O)OP(=O)(O)O)[C@@H](O)[C@H]2F)c(=O)n1 [2′-F-CTP],IC50,DNA polymerase α (Pol-α),> 200 µM
same,IC90,DNA polymerase α (Pol-α),> 200 µM
same,IC50,DNA polymerase γ (Pol-γ),> 200 µM
same,IC90,DNA polymerase γ (Pol-γ),> 200 µM
Nc1nc2c(ncn2[C@@H]2O[C@H](COP(=O)(O)OP(=O)(O)OP(=O)(O)O)[C@@H](O)[C@H]2F)c(=O)[nH]1 [2′-F-GTP],misincorporation frequency relative to the natural dTTP/dNTP,[1],16%
same,IC50,DNA polymerase α (Pol-α),> 200 µM
same,IC90,DNA polymerase α (Pol-α),> 200 µM
same,IC50,DNA polymerase γ (Pol-γ),> 200 µM
same,IC90,DNA polymerase γ (Pol-γ),> 200 µM
O=c1ccn([C@@H]2O[C@H](COP(=O)(O)OP(=O)(O)OP(=O)(O)O)[C@@H](O)[C@H]2F)c(=O)[nH]1 [2′-F-UTP],misincorporation frequency relative to the natural dTTP/dNTP,[1],0.5%
same,IC50,DNA polymerase α (Pol-α),> 200 µM
same,IC90,DNA polymerase α (Pol-α),> 200 µM
same,IC50,DNA polymerase γ (Pol-γ),> 200 µM
same,IC90,DNA polymerase γ (Pol-γ),> 200 µM
"O=c1[nH]c(=O)n([C@@H]2O[C@H](COP(=O)(O)OP(=O)(O)OP(=O)(O)O)[C@@H](O)[C@@H]2F)cc1I [FIAU-TP, fialuridine triphosphate, reference compound]",misincorporation frequency relative to the natural dTTP/dNTP,[1],125%
same,IC50,DNA polymerase α (Pol-α),0.27 µM
same,IC90,DNA polymerase α (Pol-α),13.7 µM
same,IC50,DNA polymerase γ (Pol-γ),1.04 µM
same,IC90,DNA polymerase γ (Pol-γ),13.4 µM
